High-throughput results deposited in PubChem BioAssay by several laboratories.
L major viab – Leishmania major promastigote growth inhibition; Leishmania major promastigotes, resazurin fluorescence viability; inhibition, % at 10 µM; hit rate 9% among 200,000; in the data active = inhibition above about 50%;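 also: promastigotes grown with compound for 44 hours at 28 °C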
Hsp70 activator – switches on Hsp70 transcription | HeLa Hsp70 promoter luciferase reporter, luminescence; scaled: vehicle 0, proteasome-inhibitor control 100% | activation, % at 10 µM | hit rate 0.04% among 200,000;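 active = activation above the mean across all tested compounds plus 3 SD, cutoff set per campaign, cut at about 5.5% in these data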;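 also: 100% = MG132 at 30 µM as the positive control and 0% = DMSO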
HSF1 inh – HSF1 inhibition; AID 2098; activity change, negative = inhibition, % at 7.5 µM (by protocol); hit rate 0.77% among 300,000; NIH3T3-HGL HSE-luciferase, MG132-induced, luminescence 8 h; hits give low values;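 active = more than half of replicate wells show activity change below -50%, luminescence cut by over half; inconclusive = some wells, but at most half, below -50%; inactive = no replicate well below -50%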;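 also: luciferase reports HSF-1 transcriptional activity via heat shock element; 0% = median of DMSO wells and -100% = zero luminescence signal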
T cruzi inh – blocks replication of Trypanosoma cruzi; T. cruzi beta-gal in NIH3T3, luminescence, 90 h; inhibition, % (no concentration beside the values); hit rate 1.4% among 300,000;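 active = mean inhibition across valid replicates above about 55%, limit read from the data; inconclusive = mean below that limit but half or more replicates reach it; inactive = mean below it, under half of replicates reach it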;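 also: signal also drops with host cell toxicity which is not excluded here; 0% = plate median of DMSO wells and 100% = zero luminescence signal; higher percent means less beta-gal luminescence so fewer parasites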
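Assay system: NIH/3T3 host cells with β-galactosidase reporter T. cruzi; input: 5,000 host fibroblasts per well; compound: single 50 nL compound addition per well in DMSO; timing: ≥90 h infection period, 3 h prior cell attachment; measured by: GalScreen β-gal luminescence, detergent lysis, 60 min; evaluation: percent inhibition of parasite-derived β-gal signal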
HSF-1 act – increases HSF-1 driven luciferase reporter signal; NIH3T3-HGL HSF-1 luciferase reporter, MG132, 8 h; 100% = twice DMSO control signal; activation, % at 9 µM; hit rate 1.7% among 300,000; AID 504408;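 active = mean replicate activation of at least 50% with a set share of replicates each reaching 50%; inconclusive = only one of those two conditions met; inactive = mean below 50% and too few replicates reaching it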;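 also: 0% = median of the neutral control wells and 100% = twice that signal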
* marks the source's active call; other numbers are inactive results; ? = inconclusive; nt = no result given. Only a selection was taken, and hits are over-represented in it overall.

SMILES	L major viab	Hsp70 activator	HSF1 inh	T cruzi inh	HSF-1 act
CCOc1cc(/C=N/NC(=O)c2cccc([N+](=O)[O-])c2)ccc1OS(=O)(=O)c1ccccc1	78*	0	5	9	26
CN1c2ccccc2N(C)C1(C)c1cccc2ccccc12	35	0	-10	58*	7
O=C(Nc1ccccc1)c1nnn(Cc2ccccc2)c1NC(=O)C(F)(F)F	-10	0	4	-4	23
CCOc1ccccc1N1CCN(Cc2cccc(OC)c2OC)CC1	11	0	-1	-4	10
COC(=O)c1c(-c2ccccc2)nn(-c2ccccc2)c1C(=O)OC	nt	nt	9	-12	17
O=C(CCCc1ccccc1)c1ccc2c(c1)OCCO2	-2	-1	-89*	-3	-91
CCOc1cc(C(=O)N(C)CC(=O)Nc2cccc(F)c2)ccc1OCC(=O)N1CCOCC1	nt	nt	-3	-8	-8
Cc1c(Cl)c(=O)oc2cc(OCC(=O)NCc3cccs3)ccc12	62*	0	-5	9	-3
O=C(NC1CCCCCC1)c1ccc(=O)n(Cc2ccccc2)n1	9	0	2	9	24
CCCCN(CCCC)S(=O)(=O)c1ccc(NC(=O)c2ccc([N+](=O)[O-])cc2Cl)cc1	100*	0	6	79*	17
Cc1cccc(C)c1NC(=O)CSc1nnc(C)c(=O)[nH]1	66*	0	0	-3	2
O=C1N/C(=C\c2ccc(O)cc2)C(=O)c2ccccc21	100*	0	-14	-7	-25
COc1cc(C=O)ccc1OC(=O)c1cccnc1	nt	nt	-4	13	-19
COc1ccc2c(Cl)c(C(=O)N/N=C/c3ccc4c(c3)OCO4)sc2c1	97*	0	1	9	-1
CCc1ccc(C2CC(=O)N3CN(c4ccccc4)CSC3=C2C#N)cc1 (stereo not given)	7	1	5	2	-7
O=S(=O)(Nc1cccc(-c2cn3cccnc3n2)c1)c1ccccc1	88*	0	1	2	-8
COC(=O)N=Nc1c(O)[nH]c2ccc(Br)cc12	nt	nt	1	8	6
COC(C(=O)Nc1ccnn1C1CCN(C(=O)c2ccc(C)cc2)CC1)c1ccccc1 (stereo not given)	nt	nt	2	-16	-6
O=c1c2ccccc2nnn1COc1cccc(Cl)c1	9	0	55	2	74*
O=C(Nc1ccncc1)Nc1cccc(Cl)c1Cl	nt	nt	-1	66*	-1
Cc1c(-c2ccc(Cl)cc2)[n+](=O)c2c(n1[O-])CCCC2	nt	nt	7	-6	39
Cc1ccccc1-n1c(SCC(=O)N2CCOCC2)nc(O)c(Cc2ccccc2)c1=O	nt	nt	3	-10	3
c1ccc(CNc2nc(NCc3ccccc3)c3ccccc3n2)cc1	nt	nt	-60*	38	-65
Cc1ccc(NC(=O)C(Nc2ccccc2)c2ccccc2)cc1 (stereo not given)	88*	0	4	8	2
CCN1C(=O)/C(=C\c2ccncc2)SC1=S	nt	nt	-4	3	-22
SMILES	L major viab	Hsp70 activator	HSF1 inh	T cruzi inh	HSF-1 act
CN1CCN(CC(=O)Nc2c(C(=O)c3ccccc3)oc3ccccc23)CC1	nt	nt	-2	18	3
Cc1ccc(Nc2c([N+](=O)[O-])ccc3c2=NC2(CCCCC2)N=3)cc1	51*	0	-1	8	11
C#CCN1C(=O)S/C(=C/C=C/c2ccc(N(C)C)cc2)C1=O	88*	0	nt	nt	nt
Nc1c(C(=O)Nc2ccccc2)c2nc3ccccc3nc2n1-c1ccc(O)cc1	nt	nt	4	59*	5
O=C(CN1CCN(c2ccccc2F)CC1)Nc1ccc2c(c1)CCC2	64*	0	-3	8	-12
Cc1nn(-c2ccccc2)c(C)c1C(=O)OCC(=O)NC12CC3CC(CC(C3)C1)C2	15	-1	20	24	40
COc1cc(CNc2ccc(NC(C)=O)cc2)ccc1OCc1ccccc1C	73*	1	24	-30	42
COC(=O)C(NC(=O)c1ccccc1C(=O)O)c1ccc2ccccc2c1 (stereo not given)	nt	nt	2	-17	-9
COc1ccc(/C=C2\C(=O)NCC(=O)N2Cc2ccccc2)cc1	-3	0	0	0	-9
CSc1nccc(N/N=C/c2ccccc2)n1	nt	nt	46	-19	72*
COc1cc(/C=N/Nc2nc(N3CCCC3)nc(N3CCCC3)n2)ccc1OCc1ccccc1F	nt	nt	12	40	19
O=C(c1ccccc1)c1sc(N2CCCCCC2)nc1-c1ccccc1	13	0	9	30	14
O=P(OC1CCCCC1)(OC1CCCCC1)C(O)c1ccccc1 (stereo not given)	28	0	3	1	4
Cc1nn(Cc2ccc(Cl)c(Cl)c2)c(C)c1NC(=O)c1cn(-c2ccccc2)nc1-c1ccccc1	77*	0	8	61*	12
CC(C)NS(=O)(=O)c1ccc(NC(=S)NC(=O)c2ccc(-c3ccccc3)cc2)cc1	93*	-1	1	31	-3
CCn1c(CNc2ccc(C(=O)O)cc2)nc2ccccc21	-1	0	-4	-8	-8
Cc1cc(-n2c(SCC(=O)NCCC3=CCCCC3)nc3n[nH]c(C)c3c2=N)ccc1Cl	nt	nt	13	11	34
CCCCCn1cnc2sc(CC)cc2c1=O	-7	0	34	8	47
Cc1cc(NC(=O)COc2ccccc2)ccc1Cl	nt	nt	10	-5	8
C/C(=N\N=C(/N)SC1CC(=O)N(c2ccccc2)C1=O)c1cccs1 (stereo not given)	14	0	4	-5	42
COC(=O)[C@@H](NC(=O)NC1CCCCC1C)C(C)C (stereo not given in full)	nt	nt	-1	-1	2
COc1cccc2[nH]c3c(=O)[nH]cnc3c12	nt	nt	-2	-7	20
Cc1ccc(C(=O)C[n+]2ccc(Cc3ccccc3)cc2)cc1	86*	1	1	12	-6
O=C(N/N=C/c1ccc(N2CCOCC2)cc1)C1CC1	12	0	-8	-23	6
CCOC(=O)C(Cc1ccc(O)cc1)NC(=O)CNC(=O)C(CC(C)C)NC(=O)OC(C)(C)C (stereo not given)	57*	0	-8	-31	-8
CC1(N(O)C=C2C=CC(=O)C=C2)CCCCC1=O (stereo not given)	nt	nt	3	-1	-3
